Assay results: ChEMBL document CHEMBL1914341, “Anti-tumoral activities of dioncoquinones B and C and related naphthoquinones gained from total synthesis or isolation from plants” (Eur J Med Chem, 2011)

Assays:
[1] = Cytotoxicity against human INA-6 cells assessed as viable fractions using annexin V-FITC/propidium iodide staining by flow cytometry; format: functional, cell-based
Summary of the method: (§1)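 Human multiple myeloma INA-6 cells or mononuclear cells from peripheral blood of healthy donors exposed to a range of compound concentrations. Viable fraction taken as annexin V/PI double-negative cells; EC50 derived.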

PBMC = test: Cytotoxicity against human PBMC cells assessed as viable fractions using annexin V-FITC/propidium iodide staining by flow cytometry; format: cell-based; summary of the method: as §1

SMILES	EC50 [1]	EC50 (PBMC)
CC1=CC(=O)c2c(ccc(O)c2O)C1=O	75 µM	100 µM
COc1cccc2c1C(=O)C=C(C)C2=O	4 µM	16 µM
CC1=C(O)C(=O)c2cc(O)c(O)cc2C1=O	52 µM	–
CC1=C(O)C(=O)c2c(O)ccc(O)c2C1=O	> 100 µM	–
COc1ccc2c(c1OC)C(=O)C=C(C)C2=O	15 µM	13 µM
COc1ccc2c(c1OC)C(=O)C(O)=C(C)C2=O	> 100 µM	–
COc1cc2c(c(OC)c1OC)C(=O)C=C(C)C2=O	8 µM	7.5 µM
COc1cc2c(c(OC)c1OC)C(=O)C(O)=C(C)C2=O	> 100 µM	–
CC1=C(O)C(=O)c2c(cc(O)c(O)c2O)C1=O	7 µM	70 µM
COc1cc2c(cc1OC)C(=O)C(C)=CC2=O	6 µM	6.5 µM
CC1=C(O)C(=O)c2cc(O)ccc2C1=O	> 100 µM	–
CC1=CC(=O)c2cc(O)ccc2C1=O	13 µM	17 µM
COc1ccc2c(c1)C(=O)C(O)=C(C)C2=O	> 100 µM	50 µM
COc1ccc2c(c1O)C(=O)C(O)=C(C)C2=O	> 100 µM	–
COC1=C(C)C(=O)c2ccc(O)c(O)c2C1=O	> 100 µM	–
COc1cc2c(cc1OC)C(=O)C(O)=C(C)C2=O	> 100 µM	–
CC1=C(O)C(=O)c2c(ccc(O[C@@H]3O[C@H](CO)[C@@H](O)[C@H](O)[C@H]3O)c2O)C1=O [DIONCOQUINONE A]	29 µM	–
CC1=C(O)C(=O)c2c(ccc(O)c2O)C1=O [DIONCOQUINONE B]	11 µM	–
COc1cc2c(c(O)c1O)C(=O)C(O)=C(C)C2=O [DIONCOQUINONE C]	14 µM	–
COC1=C(C)C(=O)c2cc(OC)c(O)c(O)c2C1=O [DIONCOQUINONE D]	80 µM	–
COc1c(O)cc2c(c1O)C(=O)C(O)=C(C)C2=O [DIONCOQUINONE E]	100 µM	–
CC1=C(O)C(=O)c2c(O)cccc2C1=O [DROSERONE]	> 100 µM	–
N[C@@H](Cc1ccc(N(CCCl)CCCl)cc1)C(=O)O [MELPHALAN]	2 µM	3 µM
CC1=CC(=O)c2c(O)cccc2C1=O [PLUMBAGIN]	0.8 µM	0.8 µM
